According to ChEMBL document CHEMBL3525945, “Metabolic switching of BILR 355 in the presence of ritonavir. II. Uncovering novel contributions by gut bacteria and aldehyde oxidase” (Drug Metab Dispos, 2012):
One block for each molecule: values may come before it.

What was measured:
[1] = Drug level in human liver S9 fraction treated with BILR402 at 10 uM by LC-MS/MS analysis in presence of NADPH; format: ADME, subcellular; conditions: s9, 10 µM
Method in brief: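 BILR 402 (10 μM final) was incubated with human liver S9 or cytosol (1 mg/mL protein) in 0.05 M potassium phosphate pH 7.4 at 37 °C. Runs were done with or without 2.5 mM NADPH. Samples at 10, 20, 30 and 60 min were quenched in nevirapine/acetonitrile, filtered and analysed by LC-MS/MS; duplicate.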

Liver microsome [2] = test: Drug level in human liver microsomes treated with BILR402 at 1 uM by LC-MS/MS analysis in presence of CYP2C19 inhibitor ticlopidine; format: ADME
Method in brief: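 BILR 402 (1 μM) was incubated with human liver microsomes (0.05 mg/mL) for 30 min with NADPH, with or without ticlopidine 20 μM final as CYP2C19 inhibitor. BILR 402 depletion and BILR 355 formation were measured by LC-MS/MS.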

[3] = Drug excretion in mouse feces assessed as unchanged drug level; format: ADME, tissue-based; conditions: read-out: Drug excretion
[4] = Drug excretion in rat feces assessed as unchanged drug level; format: ADME, tissue-based; conditions: read-out: Drug excretion
[5] = Drug excretion in dog feces assessed as unchanged drug level; format: ADME, tissue-based, Canis lupus familiaris; conditions: read-out: Drug excretion
[6] = Drug excretion in mouse feces assessed as metabolite level; format: ADME, tissue-based
[7] = Drug excretion in rat feces assessed as metabolite level; format: ADME, tissue-based
[8] = Drug excretion in dog feces assessed as metabolite level; format: ADME, tissue-based, Canis lupus familiaris
Liver microsome [9] = test: Drug metabolism in human liver microsomes assessed as BILR402 metabolite formation at 5 uM by LC-MS/MS analysis; format: ADME
Method in brief: (§1)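 Pooled human liver microsomes, cytosol or S9 (1 mg/mL) were incubated with BILR 355 (5 μM final) in 0.05 M potassium phosphate pH 7.4 at 37 °C for 60 min. Microsomes and S9 received 2.5 mM NADPH.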

[10] = Drug metabolism in human liver S9 fraction assessed as BILR402 metabolite formation at 5 uM by LC-MS/MS analysis; format: ADME, subcellular; conditions: s9, 5 µM; method in brief: as §1
Liver cytosol [11] = test: Drug metabolism in human liver cytosol assessed as BILR402 metabolite formation at 5 uM by LC-MS/MS analysis; format: ADME, tissue-based; method in brief: as §1
Cytochrome P450 3A4 [12] = target: T1, Cytochrome P450 3A4 (Homo sapiens, UniProt P08684); test: Activity at recombinant CYP3A4 (unknown origin) expressed in baculovirus-infected insect cells treated with 1 uM BILR402 assessed as enzyme-mediated compound formation after 4 mins by LC-MS/MS analysis in presence of NADPH; format: ADME
Method in brief: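 rCYP3A4 (5 pmol/mL) incubated with BILR 402 at 1 or 10 μM in 0.1 M potassium phosphate/5 mM MgCl2, pH 7.4, with NADPH at 37 °C. Remaining BILR 402 and BILR 355 formed were read at 4 min by LC-MS/MS against a labelled internal standard.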

Liver microsome [13] = test: Drug metabolism in human liver microsomes assessed as BILR516 disproportionate human metabolite formation at 5 uM after 60 mins by LC-MS/MS analysis; format: ADME; conditions: 1 h; method in brief: as §1
[14] = Drug metabolism in human liver S9 fraction assessed as BILR516 disproportionate human metabolite formation at 5 uM after 60 mins by LC-MS/MS analysis; format: ADME, subcellular; conditions: s9, 1 h; method in brief: as §1
Liver cytosol [15] = test: Drug metabolism in human liver cytosol assessed as BILR516 disproportionate human metabolite formation at 5 uM after 60 mins by LC-MS/MS analysis; format: ADME, tissue-based; conditions: 1 h; method in brief: as §1
Cytochrome P450 3A4 [16] = target: T1, Cytochrome P450 3A4; test: Activity at recombinant CYP3A4 (unknown origin) expressed in baculovirus-infected insect cells treated with 10 uM BILR402 assessed as enzyme-mediated compound formation at 10 uM after 4 mins by LC-MS/MS analysis in presence of NADPH
[17] = substrate: CCN1c2ncc(CCOc3ccnc4ccccc34)cc2C(=O)N(C)c2cccnc21; test: Drug metabolism in human liver cytosol assessed as aldehyde-oxidase-mediated BILR516 metabolite formation after 10 mins by Eadie-Hofstee plot analysis; format: ADME, tissue-based
Method in brief: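 Human liver cytosol (0.1 mg/mL) was incubated with BILR 402 at 12 concentrations, 0.061–125 μM, for 10 min at 37 °C in 0.05 M potassium phosphate pH 7.4 without NADPH, within the linear range for protein and time. […] Apparent Km and Vmax were derived from the kinetic data.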

T1 sequence (P08684 whole entry): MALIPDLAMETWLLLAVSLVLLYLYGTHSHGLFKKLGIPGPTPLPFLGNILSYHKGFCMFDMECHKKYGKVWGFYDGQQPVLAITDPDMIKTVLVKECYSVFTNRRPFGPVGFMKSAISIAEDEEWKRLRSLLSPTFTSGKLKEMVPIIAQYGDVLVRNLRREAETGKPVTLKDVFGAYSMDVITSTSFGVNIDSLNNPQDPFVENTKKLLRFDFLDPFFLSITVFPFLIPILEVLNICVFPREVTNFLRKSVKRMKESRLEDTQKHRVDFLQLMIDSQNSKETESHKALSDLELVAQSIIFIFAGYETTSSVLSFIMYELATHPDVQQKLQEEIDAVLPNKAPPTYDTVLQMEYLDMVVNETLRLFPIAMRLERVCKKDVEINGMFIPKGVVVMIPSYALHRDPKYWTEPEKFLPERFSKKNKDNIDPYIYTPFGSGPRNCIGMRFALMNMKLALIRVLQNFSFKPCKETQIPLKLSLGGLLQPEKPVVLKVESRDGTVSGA

Drug metabolism [1]: metabolite_detected
Molecule: CCN1c2ncc(CCOc3cc(=O)[nH]c4ccccc34)cc2C(=O)N(C)c2cccnc21

Drug metabolism (Liver microsome [2]): metabolite_detected
dose excreted [3]: 0%
dose excreted [4]: 0%
dose excreted [5]: 0%
Drug excretion [6]: 72.5%
Drug excretion [7]: 72.5%
Drug excretion [8]: 72.5%
Drug metabolism (Liver microsome [9]): metabolite_not_detected
Drug metabolism [10]: metabolite_not_detected
Drug metabolism (Liver cytosol [11]): metabolite_not_detected
Drug metabolism (Cytochrome P450 3A4 [12]): 0.15 µM
Drug metabolism (Liver microsome [13]): metabolite_not_detected
Drug metabolism [14]: metabolite_not_detected
Drug metabolism (Liver cytosol [15]): metabolite_not_detected
Drug metabolism (Cytochrome P450 3A4 [16]): 0.9 µM
Molecule: CCN1c2ncc(CCOc3cc[n+]([O-])c4ccccc34)cc2C(=O)N(C)c2cccnc21 [BILR 355]

B1: Aldehyde oxidase (Homo sapiens) (protein)
chain: MDRASELLFYVNGRKVIEKNVDPETMLLPYLRKKLRLTGTKYGCGGGGCGACTVMISRYNPITKRIRHHPANACLIPICSLYGAAVTTVEGIGSTHTRIHPVQERIAKCHGTQCGFCTPGMVMSIYTLLRNHPEPTLDQLTDALGGNLCRCTGYRPIIDACKTFCKTSGCCQSKENGVCCLDQGINGLPEFEEGSKTSPKLFAEEEFLPLDPTQELIFPPELMIMAEKQSQRTRVFGSERMMWFSPVTLKELLEFKFKYPQAPVIMGNTSVGPEVKFKGVFHPVIISPDRIEELSVVNHAYNGLTLGAGLSLAQVKDILADVVQKLPEEKTQMYHALLKHLGTLAGSQIRNMASLGGHIISRHPDSDLNPILAVGNCTLNLLSKEGKRQIPLNEQFLSKCPNADLKPQEILVSVNIPYSRKWEFVSAFRQAQRQENALAIVNSGMRVFFGEGDGIIRELCISYGGVGPATICAKNSCQKLIGRHWNEQMLDIACRLILNEVSLLGSAPGGKVEFKRTLIISFLFKFYLEVSQILKKMDPVHYPSLADKYESALEDLHSKHHCSTLKYQNIGPKQHPEDPIGHPIMHLSGVKHATGEAIYCDDMPLVDQELFLTFVTSSRAHAKIVSIDLSEALSMPGVVDIMTAEHLSDVNSFCFFTEAEKFLATDKVFCVGQLVCAVLADSEVQAKRAAKRVKIVYQDLEPLILTIEESIQHNSSFKPERKLEYGNVDEAFKVVDQILEGEIHMGGQEHFYMETQSMLVVPKGEDQEMDVYVSTQFPKYIQDIVASTLKLPANKVMCHVRRVGGAFGGKVLKTGIIAAVTAFAANKHGRAVRCVLERGEDMLITGGRHPYLGKYKAGFMNDGRILALDMEHYSNAGASLDESLFVIEMGLLKMDNAYKFPNLRCRGWACRTNLPSNTAFRGFGFPQAALITESCITEVAAKCGLSPEKVRIINMYKEIDQTPYKQEINAKNLIQCWRECMAMSSYSLRKVAVEKFNAENYWKKKGLAMVPLKFPVGLGSRAAGQAAALVHIYLDGSVLVTHGGIEMGQGVHTKMIQVVSRELRMPMSNVHLRGTSTETVPNANISGGSVVADLNGLAVKDACQTLLKRLEPIISKNPKGTWKDWAQTAFDESINLSAVGYFRGYESDMNWEKGEGQPFEYFVYGAACSEVEIDCLTGDHKNIRTDIVMDVGCSINPAIDIGQIEGAFIQGMGLYTIEELNYSPQGILHTRGPDQYKIPAICDMPTELHIALLPPSQNSNTLYSSKGLGESGVFLGCSVFFAIHDAVSAARQERGLHGPLTLNSPLTPEKIRMACEDKFTKMIPRDEPGSYVPWNVPI
Km [17]: 0.772 µM
Vmax [17]: 0.000337 µmol/min
